Hits are enriched below; roughly 1.5% of the tested compounds scored in any of these assays.
FLuc act counter: affects firefly luciferase, flagging false hits in luciferase stimulation screens | 200,000 tested, under 10 active | activation factor at 10 µM | P08659 | ATPlite luciferase biochemical, luminescence, 10 min; 0 = ATP-free wells, 1 = DMSO control;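 active = luciferase activation factor, scaled between plate controls, of at least 2 with compound at 10 µM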
Target sequence (P08659 whole entry, looked up): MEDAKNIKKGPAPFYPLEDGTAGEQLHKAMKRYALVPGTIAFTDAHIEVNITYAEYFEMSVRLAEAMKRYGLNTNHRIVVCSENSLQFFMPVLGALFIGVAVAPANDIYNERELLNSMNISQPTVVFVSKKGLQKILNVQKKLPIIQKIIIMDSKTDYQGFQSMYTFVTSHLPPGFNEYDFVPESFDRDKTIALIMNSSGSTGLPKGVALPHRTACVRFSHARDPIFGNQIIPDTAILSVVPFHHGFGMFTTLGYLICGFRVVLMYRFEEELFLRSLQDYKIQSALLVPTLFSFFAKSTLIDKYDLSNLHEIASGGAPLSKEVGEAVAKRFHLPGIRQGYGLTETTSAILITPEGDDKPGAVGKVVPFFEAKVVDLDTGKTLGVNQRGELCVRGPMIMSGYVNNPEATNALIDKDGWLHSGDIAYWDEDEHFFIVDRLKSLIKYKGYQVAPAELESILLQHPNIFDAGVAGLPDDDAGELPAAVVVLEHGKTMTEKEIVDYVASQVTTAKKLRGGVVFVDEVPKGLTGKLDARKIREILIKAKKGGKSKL
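System: Luciferase/luciferin detection reagent, cell-free biochemical luciferase assay | Medium: PBS buffer for ATP | Dosing: Test compounds dosed from 2 mM stocks in 100% DMSO | Timing: 10 min at ambient temperature | Signal: Luminescence measurement of luciferase light output | Evaluation: Luciferase activation, seen as luminescence increase over controls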
C8 TRAIL sens: sensitizes caspase-8 expressing cells to TRAIL. NB7+C8 cells + TRAIL, ATPlite viability luminescence. inhibition (viability loss, TRAIL sensitization), % at 10 µM. 360,000 tested, 1% active. AID 624354;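 active = compounds causing at least 50% loss of cell viability in the single-dose screen, relative to plate controls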
FLuc inhib CS: Photinus pyralis luciferase inhibition counter-screen. P08659. ATPLite firefly luciferase biochemical luminescence, 10 min. inhibition, % at 10 µM. 200,000 tested, 1.5% active. AID 1006;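 active = inhibition above about 50% when tested at 10 µM, limit read from the data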
PPC-1+TRAIL kill: compounds killing PPC-1 cancer cells with TRAIL present (potentiator screen, no TRAIL-free arm) | PPC-1 cells + TRAIL, ATPLite viability luminescence | cell killing (% activity), % at 4 µM or 5 µM | 220,000 tested, 0.41% active;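 active = cell killing above 50% in the first pass at 4 µM, then a duplicate retest at 5 µM averaging 50% or more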;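 also: plate controls were cells with TRAIL plus DMSO for no effect and medium-only wells lacking cells for full effect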
PPC1 cytotox: PPC-1 cell cytotoxicity; shares compounds with PPC-1+TRAIL kill; PPC-1 viability, ATPlite luminescence, overnight; cytotoxicity, % at 5 µM; 1,200 tested, 50% active; AID 1447;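 active = reconfirmed compounds whose average cytotoxicity reaches 50% or more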;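 also: 0% = DMSO-treated cells and 100% = wells holding medium but no cells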
* hit, by the source's call; nt = not tested or not shown.

SMILES	FLuc act counter	C8 TRAIL sens	FLuc inhib CS	PPC-1+TRAIL kill	PPC1 cytotox
Cc1cccc(NS(=O)(=O)c2ccc(Br)s2)n1	1	3	-4	15	6
COc1cccc(/C=N/NC(=S)Nc2cccc(C(=O)O)c2)c1O	0.4	87*	62*	37	35
COc1ccc(CC(=O)OCC(=O)NCc2ccccc2Cl)cc1OC	1	-5	-3	-5	nt
CCn1nnc(NC(=O)c2cccnc2Cl)n1	1	-2	-5	2	nt
Cc1ccc2oc(-c3cccc(NC(=O)C4CCCO4)c3)nc2c1 (configuration not stated)	0.7	16	30	23	nt
Cn1cc(CN2CCC(C(=O)N3CCCCC3)CC2)c(-c2ccccc2F)n1	1	2	0	30	nt
COc1ccc2c(c1)sc1nc(-c3ccccc3)cn12	0	96*	97*	93*	92*
COc1ccc(C)cc1Nc1nc(N)c2cc(OC)c(OC)cc2n1	nt	15	nt	nt	nt
CS(=O)(=O)c1ccc(-c2cccc(NC(=O)c3ccco3)c2)nn1	nt	11	nt	nt	nt
COc1ccc(NC(=O)c2ccccc2N2C(=O)C3C4C=CC(C5CC45)C3C2=O)c(OC)c1 (configuration not stated)	nt	-14	nt	nt	nt
COC(=O)COc1ccc(S(=O)(=O)NCc2ccc3c(c2)OCO3)cc1	nt	-13	nt	nt	nt
O=C(/C=C/c1cccs1)Nc1nncs1	nt	38	nt	14	nt
O=C(N/N=C/c1ccccc1[N+](=O)[O-])c1ccc2c(c1)OCCO2	nt	93*	nt	93*	93*
O=C(CN1C(=O)c2ccccc2S1(=O)=O)c1ccc2c(c1)OCCCO2	nt	91*	nt	86*	86*
CCc1ccc(N2CC(C(=O)OCC(=O)Nc3ccc(C#N)cc3)CC2=O)cc1 (configuration not stated)	nt	4	nt	nt	nt
C/C(=N\N1C(=O)c2ccccc2NC1c1ccccc1)c1ccccc1O (configuration not stated)	1	70*	-1	48	42
O=C(N/N=C/c1cc(Br)cs1)c1ccc2c(c1)OCCO2	nt	69*	nt	58*	60*
Cc1ccc(C)c(C(O)c2ncc(-c3ccc(C(F)(F)F)cc3)[nH]2)c1 (configuration not stated)	nt	1	nt	nt	nt
O=C(NCCCn1ccnc1)/C(=C\c1cccnc1)NC(=O)c1ccccc1F	1.1	-9	-8	17	nt
COc1ccc2c(C)nc(Nc3nc(C)c(C)c(=O)[nH]3)nc2c1	0.8	12	21	-10	-12
CCOc1ccc(C(=O)Nc2nnc(NC(=S)Nc3ccccc3)s2)cc1	0.8	55*	23	13	8
CCOC(=O)c1nn(-c2ccc3c(c2)OCCO3)cc1O	0.2	54*	84*	48	49
O=C1c2cccnc2C(=O)N1CO	1	2	-5	1	nt
O=c1c2ccccc2cnn1-c1nc2ccccc2[nH]1	0	94*	98*	94*	94*
O=C(N=NC(=O)c1ccc2c(O)n(CC3CCCO3)c(O)c2c1)c1cccnc1 (configuration not stated)	nt	-5	nt	2	nt
SMILES	FLuc act counter	C8 TRAIL sens	FLuc inhib CS	PPC-1+TRAIL kill	PPC1 cytotox
CCN(CC)CCn1nc2c3c(cccc3c1=O)-c1ccccc1-2	0.9	13	6	20	18
COc1ccc(/C=C2\CCCC3C2=NN(C(=O)CSc2ncn[nH]2)C3c2ccc(OC)cc2)cc1 (configuration not stated)	1	21	-5	-6	nt
Cc1ccc(Cn2ccsc2=NC(=O)CCl)cc1	1	98*	-2	91*	91*
OCCNCC(O)Cn1ccc2ccccc21 (configuration not stated)	1.1	-1	-9	8	6
COc1ccc(N2CCN(c3ccc(NC(=O)C4CCCCC4)cc3C#N)CC2)cc1	1	-6	-4	-5	8
Cc1ccc(-c2cnc(C(O)c3cc(F)cc(Cl)c3)[nH]2)cc1 (configuration not stated)	nt	-26	nt	nt	nt
O=[N+]([O-])c1ccc(/C=C/c2ccc3ccccc3n2)cc1	0.2	74*	76*	64*	61*
O=C(c1ccc2ccccc2c1O)N1CCCCC1	nt	-2	nt	nt	nt
CN(C(=O)c1cccc(Nc2ccc(-c3ccc4c(c3)OCCO4)nn2)c1)C1CCCCC1	0.2	68*	77*	53*	55*
COc1cc2nc(SCc3ccc(F)cc3)n(Cc3cccs3)c(=N)c2cc1OC	1	-8	-5	-4	nt
COc1ccc(CCNC(=O)c2cc(COc3c(C)cccc3C)on2)c(OC)c1	nt	-10	nt	nt	nt
Cc1cc(/C=C(\C#N)C(=O)Nc2ccccc2)c(C)n1-c1ccc2c(c1)OCO2	1	9	1	16	nt
O=C1CCC(C(=O)N2CCCCO2)CN1Cc1ccc(Cl)cc1 (configuration not stated)	nt	-9	nt	nt	nt
Cc1ccccc1NC(=O)c1nn(C)c2c1CS(=O)(=O)c1ccccc1-2	nt	6	nt	nt	nt
COc1ccc2cc(-c3cc(C(=O)O)c4ccccc4n3)ccc2c1	0	95*	98*	96*	96*
COc1ccccc1Nc1nnc(SCC2CCCCO2)s1 (configuration not stated)	0.1	70*	86*	65*	65*
Cc1cc(C)c(NC(=O)C2CCCO2)c(C)c1 (configuration not stated)	nt	-14	nt	nt	nt
CCOC(=O)C1C(c2cc(OC)c(OC)c(OC)c2)NC(=S)NC1(O)C(F)(F)F (configuration not stated)	1	-3	-1	5	nt
CC(=O)c1ccc(N2CCN(C(=O)C3CCCN(S(=O)(=O)c4c(C)[nH]c(=O)[nH]c4=O)C3)CC2)cc1 (configuration not stated)	1	1	-3	1	nt
CS(=O)(=O)c1ccc2nc(NC(=O)c3ccccc3)sc2c1	nt	37	nt	nt	nt
O=C(Cc1cccs1)NCc1ccco1	1.1	-5	-5	1	-5
COC(=O)[C@@H]1C[C@H]2CC[C@H](O)C[C@H]2N1Cc1ccccc1OS(=O)(=O)c1ccc(C)cc1	nt	-16	nt	6	nt
Cc1ccc(N=C/C(C(=O)C(F)(F)F)=C(\O)c2cccs2)cc1	0.6	61*	43	29	36
CCn1c(C)nc2cc(-c3nc4n(n3)Cc3ccccc3-4)ccc21	0	96*	98*	94*	94*
COc1cc(CNCc2ccc(Br)cc2)cc(OC)c1	nt	-11	nt	nt	nt
SMILES	FLuc act counter	C8 TRAIL sens	FLuc inhib CS	PPC-1+TRAIL kill	PPC1 cytotox
COc1ccccc1N1CCN(c2ccc3c(c2)S(=O)(=O)c2cccc(C(=O)NCc4cccc(F)c4)c2C3=O)CC1	nt	2	nt	nt	nt
CCC(=O)OCC(=O)c1c(N)n(Cc2ccccc2)c(=O)n(C)c1=O	1	1	-2	11	nt
O=C(c1nc2nc(-c3ccccc3)cc(C(F)(F)F)n2n1)N1CCCCC1	1	0	2	-2	-10
COc1cc(/C=N/N2C(=O)C3C4C=CC(CC4)C3C2=O)ccc1O (configuration not stated)	0.9	14	14	-22	nt
Cc1cc2nc(-c3ccc[nH]c3=O)n(Cc3ccc(F)cc3)c2cc1C	nt	-9	nt	nt	nt
Cc1ccc(S(=O)(=O)NCC(=O)OC(C)C(=O)NC2CCCCC2C)cc1C (configuration not stated)	nt	21	nt	nt	nt
Cc1cc(N/N=C/c2ccc(O)cc2)c2cccc(C)c2n1	nt	16	nt	nt	nt
O=C1NCCN1c1ccccc1	nt	-5	nt	nt	nt

Source: PubChem
